ChEMBL document CHEMBL1144509, “Identification of some novel AHAS inhibitors via molecular docking and virtual screening approach” (Bioorg Med Chem, 2007)
pKi: −log10 of the molar value. One block for each molecule: values may come before it. Peptide text beside a SMILES is read from it.

Columns and labels:
[1] = tested on: Brassica rapa subsp. oleifera; assay: Herbicidal activity against Brassica campestris L assessed as inhibition of rape root growth at 10 ug/ml; assay type: functional
How it was run: (§1)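 Rape seeds pre-soaked 4 h in distilled water, then set on filter paper in 6-cm dishes wetted with 2 ml test solution, usually 10 seeds per plate, duplicate plates. Germination in the dark for 72 h at 28 (±1) °C. Mean length of 10 roots measured. Percent inhibition calculated against distilled-water controls.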

[2] = Inhibition of Arabidopsis thaliana AHAS
How it was run: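 Purified recombinant plant AHAS. Colorimetric assay in 50 mM potassium phosphate pH 7.0 with 50 mM pyruvate, 1 mM thiamine diphosphate, 10 mM MgCl2 and 10 µM FAD, compounds given as emulsions, 30 min at 37 °C. Stopped with 10% H2SO4, then 60 °C for 15 min to convert acetolactate to acetoin. Acetoin developed with 0.5% creatine and 5% α-naphthol for 15 min at 60 °C, read at A525.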

[3] = tested on: Brassica rapa subsp. oleifera; assay: Herbicidal activity against Brassica campestris L assessed as inhibition of rape root growth at 100 ug/ml; assay type: functional; how it was run: as §1

pKi [2]: 4.04
SMILES: O=C(O)C(Cc1c[nH]c2ccccc12)NSc1ccccc1[N+](=O)[O-] (stereo unspecified)
inhibition at 10 µg/mL [1]: 60.5%
inhibition at 100 µg/mL [3]: 74.8%

SMILES: CC(O)C(NC(=O)OCC1c2ccccc2-c2ccccc21)C(=O)O (stereo unspecified)
inhibition at 10 µg/mL [1]: 0%
inhibition at 100 µg/mL [3]: 25.7%

SMILES: CC(NC(=O)OCC1c2ccccc2-c2ccccc21)C(=O)O (stereo unspecified)
inhibition at 10 µg/mL [1]: 0%
inhibition at 100 µg/mL [3]: 12.9%

SMILES: O=C(O)C(Cc1ccc(O)cc1)NSc1ccccc1[N+](=O)[O-] (stereo unspecified)
inhibition at 10 µg/mL [1]: 0%
inhibition at 100 µg/mL [3]: 0%

SMILES: O=C(O)Cc1cccc(CC(=O)O)c1
inhibition at 10 µg/mL [1]: 0%
inhibition at 100 µg/mL [3]: 2.6%

SMILES: NC(=O)CCC(NC(=O)OCc1ccccc1)C(=O)O (stereo unspecified)
inhibition at 10 µg/mL [1]: 0%
inhibition at 100 µg/mL [3]: 6.3%

SMILES: NC(=O)CCC(NC(=O)OCC1c2ccccc2-c2ccccc21)C(=O)O (stereo unspecified)
inhibition at 10 µg/mL [1]: 0%
inhibition at 100 µg/mL [3]: 13.9%

SMILES: O=C(O)c1cccc(F)c1C(=O)O
inhibition at 10 µg/mL [1]: 0%
inhibition at 100 µg/mL [3]: 0%

SMILES: O=C(O)CC(NC(=O)OCc1ccccc1)C(=O)O (stereo unspecified)
inhibition at 10 µg/mL [1]: 0%
inhibition at 100 µg/mL [3]: 0%

SMILES: O=C(O)c1cc(-c2cc(C(=O)O)c3ccccc3n2)nc2ccccc12
inhibition at 10 µg/mL [1]: 0%
inhibition at 100 µg/mL [3]: 1.4%

pKi [2]: 4.38
SMILES: O=C1/C(=C2\Nc3ccc(S(=O)(=O)O)cc3C2=O)Nc2ccc(S(=O)(=O)O)cc21 [INDIGOTINDISULFONATE]
inhibition at 10 µg/mL [1]: 0%
inhibition at 100 µg/mL [3]: 0%

pKi [2]: 4.82
SMILES: O=C(O)c1ccc(SSc2ccc(C(=O)O)cn2)nc1
inhibition at 10 µg/mL [1]: 6%
inhibition at 100 µg/mL [3]: 12.1%

SMILES: N[C@@H](Cc1ccc(O)cc1)C(=O)N[C@@H](Cc1ccccc1)C(=O)O (H-Tyr-Phe-OH)
inhibition at 10 µg/mL [1]: 0%
inhibition at 100 µg/mL [3]: 0%

SMILES: O=C(NC(Cc1c[nH]cn1)C(=O)O)OCc1ccccc1 (stereo unspecified)
inhibition at 10 µg/mL [1]: 0%
inhibition at 100 µg/mL [3]: 0%
